According to ChEMBL document CHEMBL1821616, “New insights into the structural requirements for pro-apoptotic agents based on 2,4-diaminoquinazoline, 2,4-diaminopyrido[2,3-d]pyrimidine and 2,4-diaminopyrimidine derivatives” (Eur J Med Chem, 2011):
The source made the active and inactive calls. The rule behind the calls is not given here.

Legend:
[1] = test system: MDA-MB-231; test: Cytotoxicity against human MDA-MB-231 cells after 48 hrs by neutral red dye assay; type: functional, cell-based
[2] = test system: T-24; test: Cytotoxicity against human T24 cells after 48 hrs by neutral red dye assay; type: functional, cell-based
[3] = test system: MDA-MB-231; test: Induction of apoptosis in human MDA-MB-231 cells assessed as DNA fragmentation after 24 hrs by ELISA relative to control; type: functional
Summary of the method: (§1)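 DNA fragmentation was measured with the Cell Death Detection ELISA Plus kit after treatment of cultured tumour cells. The signal is expressed relative to untreated control cultures, which are set to 1.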

[4] = test system: HT-29; test: Induction of apoptosis in human HT-29 cells assessed as DNA fragmentation after 48 hrs by ELISA relative to control; type: functional; summary of the method: as §1
[5] = test system: HT-29; test: Cytotoxicity against human HT-29 cells after 48 hrs by neutral red dye assay; type: functional, cell-based
[6] = test system: T-24; test: Induction of apoptosis in human T24 cells assessed as DNA fragmentation after 48 hrs by ELISA relative to camptothecin; type: functional
[7] = test system: T-24; test: Induction of apoptosis in human T24 cells assessed as DNA fragmentation after 48 hrs by ELISA relative to control; type: functional; summary of the method: as §1
[8] = Cytotoxicity against human CRL11233 cells assessed as cell survival at 20 to 100 uM after 72 hrs by neutral red dye assay; type: cell-based; settings: read-out: Survival
Summary of the method: (§2)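 The non-tumoral lines were grown with 10% FBS plus penicillin/streptomycin, as monolayers at 37 °C in 5% CO2: CRL-8799 in MEG medium and CRL-11233 in BEGM. Compounds in DMSO (≤0.5% v/v final) were applied for 72 h. Survival was read by neutral red uptake against 0.5% DMSO solvent-treated controls, as the mean of triplicates.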

[9] = test system: HT-29; test: Induction of apoptosis in human HT-29 cells assessed as DNA fragmentation after 48 hrs by ELISA relative to camptothecin; type: functional
[10] = Cytotoxicity against human CRL8799 cells assessed as cell survival at 20 to 100 uM after 72 hrs by neutral red dye assay; type: cell-based; settings: read-out: Survival; summary of the method: as §2
[11] = test system: HT-29; test: Cytotoxicity against human HT-29 cells assessed as cell survival at 100 uM after 72 hrs by neutral red dye assay; type: functional; settings: HT-29, 72 h, read-out: Survival
Summary of the method: (§3)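 HT-29 and T-24 cells were grown in McCoy's medium and MDA-MB-231 in Leibovitz, each with 10% FBS plus penicillin/streptomycin, as monolayers at 37 °C in 5% CO2. Compounds in DMSO (≤0.5% v/v final) were applied for 72 h. Survival was read by neutral red uptake against 0.5% DMSO-treated cells, as the mean of triplicates.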

[12] = test system: MDA-MB-231; test: Cytotoxicity against human MDA-MB-231 cells after 72 hrs by neutral red dye assay; type: functional, cell-based; settings: MDA-MB-231, 72 h
Summary of the method: (§4)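 Human tumour cells were grown as monolayers with 10% FBS and penicillin/streptomycin at 37 °C in 5% CO2 (HT-29 and T-24 in McCoy's, MDA-MB-231 in Leibovitz). They were exposed to compound in DMSO (≤0.5% v/v final) at screening concentrations of 20 and 100 μM for 72 h and read by neutral red uptake. Survival is relative to cells given DMSO only, in triplicate.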

[13] = test system: HT-29; test: Cytotoxicity against human HT-29 cells after 72 hrs by neutral red dye assay; type: functional, cell-based; settings: HT-29, 72 h; summary of the method: as §4
[14] = test system: T-24; test: Cytotoxicity against human T24 cells assessed as cell survival at 100 uM after 72 hrs by neutral red dye assay; type: functional; settings: T-24, 72 h, read-out: Survival; summary of the method: as §3
[15] = test system: MDA-MB-231; test: Cytotoxicity against human MDA-MB-231 cells assessed as cell survival at 100 uM after 72 hrs by neutral red dye assay; type: functional; settings: MDA-MB-231, 72 h, read-out: Survival; summary of the method: as §3
[16] = test system: T-24; test: Cytotoxicity against human T24 cells after 72 hrs by neutral red dye assay; type: functional, cell-based; settings: T-24, 72 h; summary of the method: as §4

Row | SMILES | IC50 [1] | IC50 [2] | IC50 [5] | also measured
1 | CC(C)Sc1nc(NCCCO)c2cccnc2n1 | Not Active | Not Active | Not Active | Activity [3]: inactive; Activity [4]: inactive
2 | CCSc1nc(NCCCCO)c2cccnc2n1 | Not Active | Not Active | Not Active | 
3 | CCCCCNc1nc(SCCCCC)nc2ncccc12 | Not Active | Not Active | Not Active | Activity [4]: inactive
4 | c1ccc(CCNc2nc(NCCc3ccccn3)c3cccnc3n2)nc1 | Not Active | Not Active | Not Active | 
5 | OCCCNc1nc(NCCCO)c2cccnc2n1 | Not Active | Not Active | Not Active | 
6 | CCCCCSc1nc(NCCCC)c2cccnc2n1 | Not Active | Not Active | Not Active | 
7 | OCCCCNc1nc(NCCCCO)c2cccnc2n1 | Not Active | Not Active | Not Active | 
8 | CCSc1nc(NCCCCCO)c2cccnc2n1 | Not Active | Not Active | Not Active | 
9 | c1ccc(CCCCNc2ccnc(NCCCCc3ccccc3)n2)cc1 | Not Active | Not Active | Not Active | 
10 | c1ccc(CNc2ccnc(NCc3ccccc3)n2)cc1 |  |  |  | fold change (FC) [6]: 2.3; fold change (FC) [7]: 6; viability at 72 h, up to 100 µM [8]: 0%; fold change (FC) [9]: 2.3; viability at 72 h, up to 100 µM [10]: 22%; viability at 100 µM [11]: < 45%; IC50 [12]: 1.9 µM; Activity [3]: inactive; IC50 [13]: 17.2 µM; fold change (FC) [4]: 7.4; viability at 100 µM [14]: < 45%; viability at 100 µM [15]: < 45%; IC50 [16]: 6.1 µM
11 | CCSc1nc(NCCCO)c2cccnc2n1 | Not Active | Not Active | Not Active | 
